From ChEMBL document CHEMBL1125337, “Synthesis and antibacterial activity of a series of basic amides of teicoplanin and deglucoteicoplanin with polyamines” (J Med Chem, 1992)
Values after ≈ are worked out from the molar mass of the structure shown.

Experiments:
[1] = system: Staphylococcus epidermidis; assay: Minimum inhibitory concentration against Staphylococcus epidermidis ATCC 12228; type: functional
In short: (§1)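 MIC (µg/mL) by microbroth dilution in Iso-Sensitest broth; final inoculum 10^4 cfu/mL; 24 h at 37 °C in air.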

Streptococcus pneumoniae = assay: Minimum inhibitory concentration against Streptococcus pneumoniae L 44; type: functional
In short: (§2)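 MIC (µg/mL) by microbroth dilution in Todd-Hewitt broth, final inoculum 10^4 cfu/mL, incubated 24 h at 37 °C in air.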

Staphylococcus aureus = assay: Minimum inhibitory concentration against Staphylococcus aureus L 165; type: functional; in short: as §1
Streptococcus pyogenes [2] = assay: Efficacy of compound administered subcutaneously against Streptococcus pyogenes L 49 Septicemia in mouse; type: functional; conditions: sc
In short: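 Mice were infected intraperitoneally with about 10^5 Strep. pyogenes L 49 cells, about 100 times the 50% lethal dose. Groups of 5–8 mice were treated once right after challenge, by the route stated in the line. ED50 (mg/kg) was derived from percentage survival at each dose on day 7 (Spearman-Kärber).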

Proteus vulgaris [3] = assay: Minimum inhibitory concentration against Proteus vulgaris ATCC 881; type: functional; in short: as §1
Pseudomonas aeruginosa [4] = assay: Minimum inhibitory concentration against Pseudomonas aeruginosa ATCC 10145; type: functional; in short: as §1
[5] = Association constant to Ac2-L-Lys-D-Ala-D-Ala determined at pH 9; Value ranges from 5E4-7.5E4
Streptococcus pyogenes [6] = assay: Minimum inhibitory concentration against Streptococcus pyogenes L 49; type: functional; in short: as §2
Enterococcus faecalis = assay: Minimum inhibitory concentration against Enterococcus faecalis ATCC 7080; type: functional
In short: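 Microbroth dilution MIC (µg/mL), final inoculum 10^4 cfu/mL, incubated 24 h at 37 °C in air.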

[7] = system: Staphylococcus haemolyticus; assay: Minimum inhibitory concentration against Staphylococcus haemolyticus L 602; type: functional; in short: as §1
Escherichia coli [8] = assay: Minimum inhibitory concentration against Escherichia coli L 47; type: functional; in short: as §1
Streptococcus pyogenes [9] = assay: Minimum inhibitory concentration of compound was determined against Streptococcus pyogenes L 49 in mouse; type: functional
Bacteroides fragilis [10] = assay: Minimum inhibitory concentration of compound was determined against Bacteroides fragilis L 1011; type: functional
In short: (§3)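 Microbroth dilution MIC (µg/mL) in Wilkins-Chalgren broth, final inoculum 10^5 cfu/mL, incubated 48 h in an anaerobic chamber.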

Serratia marcescens [11] = assay: Minimum inhibitory concentration of compound was determined against Serratia marcescens L 1506; type: functional; in short: as §1
Enterobacter cloacae [12] = assay: Minimum inhibitory concentration of compound was determined against Enterobacter cloacae L 1485; type: functional; in short: as §1
Pseudomonas aeruginosa [13] = assay: Minimum inhibitory concentration of compound was determined against Pseudomonas aeruginosa L 1533; type: functional; in short: as §1
Enterobacter cloacae [14] = assay: Minimum inhibitory concentration of compound was determined against Enterobacter cloacae L 1504; type: functional; in short: as §1
Escherichia coli [15] = assay: Minimum inhibitory concentration of compound was determined against Escherichia coli L 1484; type: functional; in short: as §1
Pseudomonas aeruginosa [16] = assay: Minimum inhibitory concentration of compound was determined against Pseudomonas aeruginosa L 1138; type: functional; in short: as §1
Pseudomonas aeruginosa [17] = assay: Minimum inhibitory concentration of compound was determined against Pseudomonas aeruginosa L 1348; type: functional; in short: as §1
Escherichia coli [18] = assay: Minimum inhibitory concentration of compound was determined against Escherichia coli L 1536; type: functional; in short: as §1
Proteus vulgaris [19] = assay: Minimum inhibitory concentration of compound was determined against Proteus vulgaris L 1539; type: functional; in short: as §1
Pseudomonas aeruginosa [20] = assay: Minimum inhibitory concentration of compound was determined against Pseudomonas aeruginosa L 1498; type: functional; in short: as §1
Bacteroides fragilis [21] = assay: Minimum inhibitory concentration of compound was determined against Bacteroides fragilis L 1010; type: functional; in short: as §3
Proteus mirabilis [22] = assay: Minimum inhibitory concentration of compound was determined against Proteus mirabilis L 1356; type: functional; in short: as §1
Escherichia coli [23] = assay: Minimum inhibitory concentration of compound was determined against Escherichia coli L 1153; type: functional; in short: as §1
Serratia marcescens [24] = assay: Minimum inhibitory concentration of compound was determined against Serratia marcescens L 1488; type: functional; in short: as §1
Escherichia coli [25] = assay: Minimum inhibitory concentration of compound was determined against Escherichia coli L 1513; type: functional; in short: as §1
Proteus mirabilis [26] = assay: Minimum inhibitory concentration of compound was determined against Proteus mirabilis L 1157; type: functional; in short: as §1
Bacteroides fragilis [27] = assay: Minimum inhibitory concentration of compound was determined against Bacteroides fragilis L 1236; type: functional; in short: as §3
Escherichia coli [28] = assay: Minimum inhibitory concentration of compound was determined against Escherichia coli L 1572; type: functional; in short: as §1
Shigella sonnei = assay: Minimum inhibitory concentration of compound was determined against Shigella sonnei L 363; type: functional; in short: as §1
Shigella dysenteriae = assay: Minimum inhibitory concentration of compound was determined against Shigella dysentariae L155; type: functional
Salmonella typhimurium = assay: Minimum inhibitory concentration of compound was determined against Salmonella Typhimurium L 35; type: functional, Salmonella enterica subsp. enterica serovar Typhimurium; conditions: Salmonella enterica; in short: as §1
Klebsiella pneumoniae [29] = assay: Minimum inhibitory concentration of compound was determined against Klebsiella pneumoniae L 1481; type: functional; in short: as §1
Escherichia coli [30] = assay: Minimum inhibitory concentration of compound was determined against Escherichia coli L 1347; type: functional; in short: as §1
Klebsiella pneumoniae [31] = assay: Minimum inhibitory concentration of compound was determined against Klebsiella pneumoniae L 1499; type: functional; in short: as §1

NCCCNCCNCCCNC(=O)[C@H]1NC(=O)[C@H]2NC(=O)[C@H](NC(=O)[C@@H]3NC(=O)[C@H]4NC(=O)[C@@H](Cc5ccc(c(Cl)c5)Oc5cc3cc(c5O)Oc3ccc(cc3Cl)[C@H]2O)NC(=O)[C@H](N)c2ccc(O)c(c2)Oc2cc(O)cc4c2)c2ccc(O)c(c2)-c2c(O)cc(O)cc21
MIC [1]: 0.063 mg/L (≈ 0.0465 µM)
MIC (Streptococcus pneumoniae): 0.125 mg/L (≈ 0.0922 µM)
MIC (Staphylococcus aureus): 0.125 mg/L (≈ 0.0922 µM)
ED50 (Streptococcus pyogenes [2]): 2.87 mg/kg
MIC (Proteus vulgaris [3]): 64 mg/L (≈ 47.2 µM)
MIC (Pseudomonas aeruginosa [4]): 16 mg/L (≈ 11.8 µM)
Ka [5]: 75000 M⁻¹
MIC (Streptococcus pyogenes [6]): 0.063 mg/L (≈ 0.0465 µM)
MIC (Enterococcus faecalis): 0.125 mg/L (≈ 0.0922 µM)
MIC [7]: 0.125 mg/L (≈ 0.0922 µM)
MIC (Escherichia coli [8]): 2 mg/L (≈ 1.48 µM)
MIC (Streptococcus pyogenes [9]): 0.06 mg/L (≈ 0.0443 µM)

NCCNCCCNCCNC(=O)[C@H]1NC(=O)[C@H]2NC(=O)[C@H](NC(=O)[C@@H]3NC(=O)[C@H]4NC(=O)[C@@H](Cc5ccc(c(Cl)c5)Oc5cc3cc(c5O)Oc3ccc(cc3Cl)[C@H]2O)NC(=O)[C@H](N)c2ccc(O)c(c2)Oc2cc(O)cc4c2)c2ccc(O)c(c2)-c2c(O)cc(O)cc21
MIC [1]: 0.063 mg/L (≈ 0.047 µM)
MIC (Streptococcus pneumoniae): 0.125 mg/L (≈ 0.0932 µM)
MIC (Staphylococcus aureus): 0.063 mg/L (≈ 0.047 µM)
MIC (Proteus vulgaris [3]): 128 mg/L (≈ 95.4 µM)
MIC (Pseudomonas aeruginosa [4]): 64 mg/L (≈ 47.7 µM)
Ka [5]: 75000 M⁻¹
MIC (Streptococcus pyogenes [6]): 0.063 mg/L (≈ 0.047 µM)
MIC (Enterococcus faecalis): 0.125 mg/L (≈ 0.0932 µM)
MIC [7]: 0.063 mg/L (≈ 0.047 µM)
MIC (Escherichia coli [8]): 4 mg/L (≈ 2.98 µM)

NCCN(CCN)CCNC(=O)[C@H]1NC(=O)[C@H]2NC(=O)[C@H](NC(=O)[C@@H]3NC(=O)[C@H]4NC(=O)[C@@H](Cc5ccc(c(Cl)c5)Oc5cc3cc(c5O)Oc3ccc(cc3Cl)[C@H]2O)NC(=O)[C@H](N)c2ccc(O)c(c2)Oc2cc(O)cc4c2)c2ccc(O)c(c2)-c2c(O)cc(O)cc21
MIC [1]: 0.016 mg/L (≈ 0.0121 µM)
MIC (Streptococcus pneumoniae): 0.125 mg/L (≈ 0.0942 µM)
MIC (Staphylococcus aureus): 0.063 mg/L (≈ 0.0475 µM)
ED50 (Streptococcus pyogenes [2]): 1.25 mg/kg
MIC (Proteus vulgaris [3]): 32 mg/L (≈ 24.1 µM)
MIC (Pseudomonas aeruginosa [4]): 8 mg/L (≈ 6.03 µM)
Ka [5]: 75000 M⁻¹
MIC (Streptococcus pyogenes [6]): 0.063 mg/L (≈ 0.0475 µM)
MIC (Enterococcus faecalis): 0.125 mg/L (≈ 0.0942 µM)
MIC [7]: 0.063 mg/L (≈ 0.0475 µM)
MIC (Escherichia coli [8]): 1 mg/L (≈ 0.753 µM)
MIC (Streptococcus pyogenes [9]): 0.06 mg/L (≈ 0.0452 µM)

CNCCCN(C)C(=O)[C@H]1NC(=O)[C@H]2NC(=O)[C@H](NC(=O)[C@@H]3NC(=O)[C@H]4NC(=O)[C@@H](Cc5ccc(c(Cl)c5)Oc5cc3cc(c5O)Oc3ccc(cc3Cl)[C@H]2O)NC(=O)[C@H](N)c2ccc(O)c(c2)Oc2cc(O)cc4c2)c2ccc(O)c(c2)-c2c(O)cc(O)cc21
MIC (Bacteroides fragilis [10]): 32 mg/L (≈ 24.9 µM)
MIC [1]: 0.063 mg/L (≈ 0.0491 µM)
MIC (Serratia marcescens [11]): 32 mg/L (≈ 24.9 µM)
MIC (Enterobacter cloacae [12]): 32 mg/L (≈ 24.9 µM)
MIC (Pseudomonas aeruginosa [13]): 128 mg/L (≈ 99.8 µM)
MIC (Enterobacter cloacae [14]): 32 mg/L (≈ 24.9 µM)
MIC (Escherichia coli [15]): 16 mg/L (≈ 12.5 µM)
MIC (Pseudomonas aeruginosa [16]): 64 mg/L (≈ 49.9 µM)
MIC (Streptococcus pneumoniae): 0.125 mg/L (≈ 0.0974 µM)
MIC (Pseudomonas aeruginosa [17]): 16 mg/L (≈ 12.5 µM)
MIC (Staphylococcus aureus): 0.063 mg/L (≈ 0.0491 µM)
MIC (Escherichia coli [18]): 8 mg/L (≈ 6.23 µM)
ED50 (Streptococcus pyogenes [2]): 1.25 mg/kg
MIC (Proteus vulgaris [19]): 128 mg/L (≈ 99.8 µM)
MIC (Pseudomonas aeruginosa [20]): 128 mg/L (≈ 99.8 µM)
MIC (Bacteroides fragilis [21]): 32 mg/L (≈ 24.9 µM)
MIC (Proteus mirabilis [22]): 32 mg/L (≈ 24.9 µM)
MIC (Proteus vulgaris [3]): 32 mg/L (≈ 24.9 µM)
MIC (Escherichia coli [23]): 4 mg/L (≈ 3.12 µM)
MIC (Pseudomonas aeruginosa [4]): 16 mg/L (≈ 12.5 µM)
MIC (Serratia marcescens [24]): 16 mg/L (≈ 12.5 µM)
MIC (Streptococcus pyogenes [6]): 0.063 mg/L (≈ 0.0491 µM)
MIC (Enterococcus faecalis): 0.125 mg/L (≈ 0.0974 µM)
MIC (Escherichia coli [25]): 8 mg/L (≈ 6.23 µM)
MIC (Proteus mirabilis [26]): 64 mg/L (≈ 49.9 µM)
MIC (Bacteroides fragilis [27]): 64 mg/L (≈ 49.9 µM)
MIC (Escherichia coli [28]): 8 mg/L (≈ 6.23 µM)
MIC [7]: 0.063 mg/L (≈ 0.0491 µM)
MIC (Shigella sonnei): 8 mg/L (≈ 6.23 µM)
MIC (Shigella dysenteriae): 4 mg/L (≈ 3.12 µM)
MIC (Salmonella typhimurium): 16 mg/L (≈ 12.5 µM)
MIC (Klebsiella pneumoniae [29]): 16 mg/L (≈ 12.5 µM)
MIC (Escherichia coli [8]): 2 mg/L (≈ 1.56 µM)
MIC (Escherichia coli [30]): 8 mg/L (≈ 6.23 µM)
MIC (Klebsiella pneumoniae [31]): 32 mg/L (≈ 24.9 µM)
MIC (Streptococcus pyogenes [9]): 0.06 mg/L (≈ 0.0468 µM)
